Measured values taken from ChEMBL document CHEMBL1134907, “An improved synthesis of the C-linked glucuronide of N-(4-hydroxyphenyl)retinamide” (Bioorg Med Chem Lett, 2002).

How the values were obtained:
RARα = RARα (Homo sapiens, UniProt P10276); assay: Binding affinity for retinoic acid receptor RAR alpha
Rattus norvegicus [1] = assay: Latency in DMBA-induced mammary tumor in rat after retinoid dose of 2 mmol/kg diet; assay type: functional
RARγ = RARγ (Homo sapiens, UniProt P13631); assay: Binding affinity for retinoic acid receptor RAR gamma
RARβ = RARβ (Homo sapiens, UniProt P10826); assay: Binding affinity for retinoic acid receptor RAR beta
Rattus norvegicus [2] = assay: Mean number of tumors/rat after retinoid dose of 2 mmol/kg diet; assay type: functional
Rattus norvegicus [3] = assay: Percentage of rats with tumor after retinoid dose of 2 mmol/kg diet; assay type: functional
Rattus norvegicus [4] = assay: Initial DMBA-induced mammary tumor volume in rat after retinoid treatment at 2 mmol/kg diet; assay type: functional
Procedure, shortened: (§1)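 Rats bearing mammary tumors induced by dimethylbenz[a]anthracene (DMBA) 50 days earlier were fed the treatment retinoid in the diet for 10 days. Each group had three tumor-bearing rats, which were killed after the 10 days. Every tumor on each rat was measured to estimate the mean tumor volume for the group.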

Rattus norvegicus [5] = assay: Final DMBA-induced mammary tumor volume in rat after retinoid treatment at 2 mmol/kg diet; assay type: functional; procedure, shortened: as §1
Rattus norvegicus [6] = organism: Rattus norvegicus; assay: Percentage change in DMBA-induced mammary tumor in rats; no new tumors, partial regression in 10/10 tumors; assay type: functional; procedure, shortened: as §1
Rattus norvegicus [7] = organism: Rattus norvegicus; assay: Percentage change in DMBA-induced mammary tumor in rats;no new tumors, partial regression in 6/8 tumors; assay type: functional; procedure, shortened: as §1
Rattus norvegicus [8] = organism: Rattus norvegicus; assay: Percentage change in DMBA-induced mammary tumor in rats;Two new tumors, partial regression in 10/14 tumors; assay type: functional; procedure, shortened: as §1

Sequence of RARα (P10276 whole entry, looked up): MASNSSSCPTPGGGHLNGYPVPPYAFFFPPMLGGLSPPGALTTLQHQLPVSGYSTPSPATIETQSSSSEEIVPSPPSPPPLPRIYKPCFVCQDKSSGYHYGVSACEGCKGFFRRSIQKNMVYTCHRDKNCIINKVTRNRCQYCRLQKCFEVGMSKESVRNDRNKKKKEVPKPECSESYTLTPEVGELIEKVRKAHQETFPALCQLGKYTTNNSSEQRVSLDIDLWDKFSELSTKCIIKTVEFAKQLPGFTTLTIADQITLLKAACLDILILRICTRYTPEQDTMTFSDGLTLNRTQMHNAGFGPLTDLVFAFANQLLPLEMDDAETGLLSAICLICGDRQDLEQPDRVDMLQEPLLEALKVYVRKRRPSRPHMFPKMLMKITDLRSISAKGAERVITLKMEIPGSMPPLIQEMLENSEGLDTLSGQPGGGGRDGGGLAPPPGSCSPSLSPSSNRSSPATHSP
Sequence of RARβ (P10826 whole entry, looked up): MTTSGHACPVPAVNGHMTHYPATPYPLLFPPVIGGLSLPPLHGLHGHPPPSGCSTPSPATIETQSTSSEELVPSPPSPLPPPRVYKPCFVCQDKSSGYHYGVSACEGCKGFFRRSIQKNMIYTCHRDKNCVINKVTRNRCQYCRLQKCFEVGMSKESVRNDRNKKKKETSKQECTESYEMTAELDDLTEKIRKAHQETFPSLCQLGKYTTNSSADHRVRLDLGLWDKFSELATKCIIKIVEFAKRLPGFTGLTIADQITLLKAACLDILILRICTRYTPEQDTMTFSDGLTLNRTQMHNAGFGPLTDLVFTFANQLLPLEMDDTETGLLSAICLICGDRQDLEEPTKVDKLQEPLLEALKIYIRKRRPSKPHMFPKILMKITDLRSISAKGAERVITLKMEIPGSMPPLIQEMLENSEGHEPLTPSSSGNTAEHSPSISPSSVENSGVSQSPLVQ
Sequence of RARγ (P13631 whole entry, looked up): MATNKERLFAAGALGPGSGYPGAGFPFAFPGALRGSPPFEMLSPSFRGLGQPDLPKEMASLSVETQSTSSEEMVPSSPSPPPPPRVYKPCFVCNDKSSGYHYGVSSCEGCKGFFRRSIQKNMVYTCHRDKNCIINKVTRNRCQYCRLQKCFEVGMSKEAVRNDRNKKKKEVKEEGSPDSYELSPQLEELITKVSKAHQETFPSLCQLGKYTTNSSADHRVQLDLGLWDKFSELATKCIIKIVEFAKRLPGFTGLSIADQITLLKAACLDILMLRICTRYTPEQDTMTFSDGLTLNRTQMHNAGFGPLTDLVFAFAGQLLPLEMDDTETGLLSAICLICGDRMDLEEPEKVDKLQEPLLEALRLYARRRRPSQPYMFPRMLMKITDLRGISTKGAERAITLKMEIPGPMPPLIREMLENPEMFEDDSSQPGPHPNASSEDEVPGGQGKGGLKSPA

SMILES | Ki (RARα) | Mean tumor atency (Rattus norvegicus [1]) | Ki (RARγ) | Ki (RARβ) | Activity (Rattus norvegicus [2]) | Activity (Rattus norvegicus [3]) | Tumor volume (Rattus norvegicus [4]) | Tumor volume (Rattus norvegicus [5]) | Change (Rattus norvegicus [6]) | Change (Rattus norvegicus [7]) | Change (Rattus norvegicus [8])
CC1=C(/C=C/C(C)=C/C=C/C(C)=C/C(=O)Nc2ccc(O[C@@H]3O[C@@H](C(=O)O)[C@@H](O)[C@H](O)[C@@H]3O)cc2)C(C)(C)CCC1 | > 2200 nM | 48 days | > 6 µM | > 2800 nM | 0.71 | 57% |  |  |  |  | 
CC1=C(/C=C/C(C)=C/C=C/C(C)=C/C(=O)O)C(C)(C)CCC1 [TRETINOIN] |  |  |  |  |  |  | 0.94 cm*3 | 0.56 cm*3 | -40% |  | 
CC1=C(/C=C/C(C)=C/C=C/C(C)=C/C(=O)Nc2ccc(CC3OC(C(=O)O)C(O)C(O)C3O)cc2)C(C)(C)CCC1 (stereo not drawn) | > 2200 nM | 55 days |  | > 6000 nM | 0.36 | 27% | 0.29 cm*3 | 0.23 cm*3 |  | -21% | 
CC1=C(/C=C/C(C)=C/C=C/C(C)=C/C(=O)Nc2ccc(O)cc2)C(C)(C)CCC1 [FENRETINIDE] | > 2200 nM |  | > 6 µM | > 2800 nM |  |  | 0.16 cm*3 | 0.12 cm*3 |  |  | -25%
